Data: ChEMBL document CHEMBL2401648, “3-Aryl-3-arylmethoxyazetidines. A new class of high affinity ligands for monoamine transporters” (Bioorg Med Chem Lett, 2013)

Assays:
Type in all cases: tissue-based
[1] = organism: Rattus norvegicus; experiment: Selectivity ratio of Ki for DAT in Sprague-Dawley rat brain homogenate to Ki for SERT in Sprague-Dawley rat brain homogenate
Procedure, shortened: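 Ratio of DAT Ki to SERT Ki. DAT Ki came from [3H]WIN 35,428 displacement and SERT Ki from [3H]citalopram displacement, both in rat brain tissue. Each Ki is the mean ± SEM of three experiments run in triplicate.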

[2] = target: Sodium-dependent serotonin transporter (Rattus norvegicus, UniProt P31652); experiment: Displacement of [3H]Citalopram from SERT in Sprague-Dawley rat brain homogenate after 60 mins by scintillation counting analysis
Sodium-dependent serotonin transporter, sequence (P31652 whole entry): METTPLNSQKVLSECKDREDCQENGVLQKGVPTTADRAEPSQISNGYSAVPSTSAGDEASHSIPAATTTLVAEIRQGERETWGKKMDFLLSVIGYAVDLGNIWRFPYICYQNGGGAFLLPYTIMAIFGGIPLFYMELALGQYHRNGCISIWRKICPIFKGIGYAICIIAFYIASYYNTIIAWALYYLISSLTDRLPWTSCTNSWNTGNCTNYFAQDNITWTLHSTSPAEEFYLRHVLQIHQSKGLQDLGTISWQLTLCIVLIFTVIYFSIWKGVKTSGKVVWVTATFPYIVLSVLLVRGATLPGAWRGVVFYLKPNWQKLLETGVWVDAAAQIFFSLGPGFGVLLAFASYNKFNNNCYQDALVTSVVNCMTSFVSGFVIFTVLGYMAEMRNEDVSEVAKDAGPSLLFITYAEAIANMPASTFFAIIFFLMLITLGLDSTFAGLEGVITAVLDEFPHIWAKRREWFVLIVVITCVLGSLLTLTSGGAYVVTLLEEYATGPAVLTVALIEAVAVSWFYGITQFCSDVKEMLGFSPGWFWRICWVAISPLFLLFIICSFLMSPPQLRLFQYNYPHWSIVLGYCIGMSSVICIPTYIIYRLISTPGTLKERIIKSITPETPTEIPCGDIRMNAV
Procedure, shortened: (§1)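 Competitive binding in rat brain tissue: [3H]citalopram displaced from SERT, [3H]WIN 35,428 displaced from DAT. Ki values are the mean ± SEM of three experiments run in triplicate. Compounds tested mainly as hydrochloride salts, some as oxalate salts.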

[3] = target: Sodium-dependent dopamine transporter (Rattus norvegicus, UniProt P23977); experiment: Displacement of [3H]WIN 35,428 from DAT in Sprague-Dawley rat brain homogenate preincubated for 5 mins prior to radioligand addition measured after 1 hr by scintillation counting analysis; procedure, shortened: as §1
Sodium-dependent dopamine transporter, sequence (P23977 whole entry): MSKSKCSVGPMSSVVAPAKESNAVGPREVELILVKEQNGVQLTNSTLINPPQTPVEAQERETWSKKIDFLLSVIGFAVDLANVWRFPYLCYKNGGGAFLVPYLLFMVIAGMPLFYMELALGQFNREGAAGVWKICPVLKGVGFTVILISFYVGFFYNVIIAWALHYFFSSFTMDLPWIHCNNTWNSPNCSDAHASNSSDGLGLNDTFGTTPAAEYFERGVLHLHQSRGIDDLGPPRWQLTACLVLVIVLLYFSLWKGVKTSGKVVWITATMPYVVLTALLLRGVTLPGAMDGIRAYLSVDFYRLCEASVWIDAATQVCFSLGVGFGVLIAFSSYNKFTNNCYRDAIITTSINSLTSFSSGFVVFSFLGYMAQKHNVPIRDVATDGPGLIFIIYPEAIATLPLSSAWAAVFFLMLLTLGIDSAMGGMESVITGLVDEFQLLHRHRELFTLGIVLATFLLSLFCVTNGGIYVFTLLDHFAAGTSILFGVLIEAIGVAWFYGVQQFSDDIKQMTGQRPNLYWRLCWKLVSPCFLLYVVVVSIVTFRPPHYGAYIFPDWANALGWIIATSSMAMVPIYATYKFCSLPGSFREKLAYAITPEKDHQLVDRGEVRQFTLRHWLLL

Compound	Ratio Ki [1]	Ki [2] [nM]	Ki [3] [nM]
Clc1ccc(C2(OCc3ccccc3)CNC2)cc1Cl	6.3	208	1300
Clc1ccc(COC2(c3ccccc3)CNC2)cc1Cl	390	7.3	2820
CN1CC(OCc2ccccc2)(c2ccc(Cl)c(Cl)c2)C1	27	23	620
CN1CC(OCc2ccccc2)(c2ccccc2)C1	24	73	1730
CN1CC(OCc2ccc(Cl)cc2)(c2ccccc2)C1	980	4	3910
CN1CC(OCc2ccc(Cl)c(Cl)c2)(c2ccccc2)C1		1	
CN1CC(OCc2ccc(Cl)c(Cl)c2)(c2ccc(Cl)cc2)C1	330	3	976
Clc1ccc(C2(OCc3ccc(Cl)c(Cl)c3)CNC2)cc1	470	8.1	3770
Clc1ccc(COC2(c3ccc(Cl)c(Cl)c3)CNC2)cc1	1000	2.9	3020
CN1CC(OCc2ccc(Cl)cc2)(c2ccc(Cl)c(Cl)c2)C1	630	4.8	2290
CN1CC(OCc2ccc(Cl)cc2)(c2ccc(Cl)cc2)C1	490	7.8	2030
c1ccc(COC2(c3ccccc3)CNC2)cc1	4	1230	4860
CN1CC(OCc2ccc(Cl)c(Cl)c2)(c2ccc(Cl)c(Cl)c2)C1	340	1.3	436
CN1CC(OCc2ccccc2)(c2ccc(Cl)cc2)C1	36	39	1410
Clc1ccc(COC2(c3ccccc3)CNC2)cc1	1.4	2590	3610
Clc1ccc(COC2(c3ccc(Cl)cc3)CNC2)cc1	1100	3.5	3830
Clc1ccc(C2(OCc3ccccc3)CNC2)cc1	3.9	825	3180
Clc1ccc(COC2(c3ccc(Cl)c(Cl)c3)CNC2)cc1Cl	870	4.2	3670
